RGS4 act: RGS4 potentiation or activation. B-score at 10 µM. hit rate 0.92% among 310,000. HEK293 M3R/inducible RGS4, carbachol calcium flux Fluo4; hits give low values;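 active = B-score of the integrated calcium signal more than 4 SD below the library mean, with starting fluorescence not abnormally high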;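 note: negative B-score means reduced calcium response which marks RGS4 activation or potentiation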
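Reagent: ECmax carbachol challenge; Test system: M3R-expressing HEK293 line, RGS4 induced by doxycycline; Schedule: overnight RGS4 induction, 30 min dye load 37 °C, 20 min compound RT; Detection: calcium dye Fluo4 fluorescence; Read-out: Agonist-evoked peak-minus-minimum fluorescence over baseline, integrated ratio, B score.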
RGS4 block: inhibitors of human RGS4; B-score at 10 µM; P49798; hit rate 0.45% among 310,000; AID 463165; HEK293 M3R/RGS4 inducible, Fluo-4 calcium flux; hits give high values; triggered by carbachol at its EC20;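 active = B-score, a plate-corrected calcium signal, over three deviations above library mean, with baseline fluorescence within five deviations of library mean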;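 note: RGS4 expression induced by doxycycline in cells with stable M3 receptor; B-score is computed from the integrated fluorescence ratio over baseline after carbachol; higher B-score means a larger calcium signal and so more RGS4 inhibition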
Target sequence (P49798 whole entry, looked up): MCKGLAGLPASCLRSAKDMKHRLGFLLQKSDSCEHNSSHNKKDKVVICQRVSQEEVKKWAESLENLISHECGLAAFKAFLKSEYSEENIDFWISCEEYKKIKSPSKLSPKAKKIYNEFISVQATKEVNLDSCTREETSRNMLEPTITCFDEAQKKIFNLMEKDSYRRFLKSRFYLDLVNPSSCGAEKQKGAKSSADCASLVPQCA
MrgX1 antag: blocks BAM8-22 activation of human MrgX1 receptor | Q96LB2 | B-score at 10 µM | hit rate 1.3% among 310,000 | MRGX1-HEK293 calcium flux, Fluo-4, BAM8-22 antagonism; hits give low values;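 active = calcium-response B-score plate-corrected more than 3 library SD below zero, starting fluorescence within 5 deviations, no agonist response on first addition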;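 note: peak minus trough fluorescence over baseline after final BAM8-22 challenge near maximal dose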
Target sequence (Q96LB2 whole entry, looked up): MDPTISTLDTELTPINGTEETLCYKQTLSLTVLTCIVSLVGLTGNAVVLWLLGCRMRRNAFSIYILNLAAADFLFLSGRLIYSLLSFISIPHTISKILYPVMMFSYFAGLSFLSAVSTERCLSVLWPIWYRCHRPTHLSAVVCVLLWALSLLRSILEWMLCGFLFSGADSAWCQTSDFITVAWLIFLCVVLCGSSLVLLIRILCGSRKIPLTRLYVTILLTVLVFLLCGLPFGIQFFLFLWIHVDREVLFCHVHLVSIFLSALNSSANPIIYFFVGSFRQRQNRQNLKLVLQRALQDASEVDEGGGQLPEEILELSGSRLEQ
MrgX1 agonist: activates human MrgX1 receptor signaling; MrgX1-HEK293 cells, Fluo-4 calcium fluorescence, agonist mode; hits give high values; hit rate 0.44% among 310,000; Q96LB2; B-score at 10 µM;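 active = calcium response B-score plate-corrected fluorescence ratio at least 3 library SD, with starting fluorescence B-score inside 5 SD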
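times = overnight plating, then 30 min 37 °C plus 30 min room-temperature dye loading | assay system = stable human MrgX1 HEK293 cell line | input = fifteen thousand cells per well | signal = kinetic calcium dye fluorescence, Fluo-4 NW | dosing = compound delivered in addition one of three | read-out = B-scored fluorescence response ratio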
Cl transport mod: modulates chloride dependent transport by human KCC2 | Q9H2X9 | KCC2 cells, thallium flux FluoZin-2 fluorescence | B-score of Tl+ flux slope (higher = more flux/activation; lower = inhibition) at 10 µM | hit rate 2.2% among 190,000;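 active = thallium flux slope and its plate-corrected score both differing from the plate sample mean at a set confidence after two filtering rounds, in either direction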;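 note: slope of fluorescence scaled to starting intensity during 10 to 20 s after thallium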
MrgX1 PAM: human MrgX1 positive allosteric modulation, primary screen | hit rate 0.63% among 310,000 | AID 588675 | MrgX1-HEK293, Fluo-4 calcium flux, FDSS; hits give high values | B-score at 10 µM;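 active = plate-corrected calcium response at least 3 library SD above typical, normal starting fluorescence, not activating the receptor alone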;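 note: compound read alongside a low EC10 to EC30 dose of BAM8-22 agonist; peak minus trough fluorescence over baseline measured at the second addition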
Each line names hits and unclear results; the compound was inactive in the other large screens. Hits are enriched below; roughly 4.7% of the tested compounds scored in any of these assays.

CC(C)CNC(=S)N1CCC(Cc2ccccc2)CC1	none (no result: Cl transport mod)
O=C(Nc1cccc(/C=C/c2ccccn2)c1)c1ccc(-n2cncn2)c([N+](=O)[O-])c1	RGS4 act -7.7 (no result: Cl transport mod)
NS(=O)(=O)c1ccc(CCNC(=O)CN2CCN(Cc3cccc4ccccc34)CC2)cc1	none (no result: Cl transport mod)
O=C(Nc1ncccc1O)c1ccc(Cl)c(S(=O)(=O)N2CCCCC2)c1	none (no result: Cl transport mod)
O=C(c1ccc(S(=O)(=O)N2CCCC2)cc1)N(c1ccc(F)cc1)C1C=CS(=O)(=O)C1 (centres undefined)	none (no result: Cl transport mod)
COCCCNC(=O)c1cc2c(s1)CS(=O)(=O)C2	none
CC(C)c1ccccc1OCCCCCN1CCOCC1	RGS4 act -7.38 (no result: Cl transport mod)
C=C(C)C(=O)N1CC2(CC(c3cccc(NC(=O)/C(C)=C\C)c3)=NO2)C[C@H]1C(N)=O (some centres undefined)	MrgX1 antag -4.8
CCOC(=O)CC1C(=O)NCCN1c1nc2ccc(C)cn2c(=O)c1/C=C1\SC(=S)N(C(C)CC)C1=O (centres undefined)	MrgX1 agonist 108
CN(CC(=O)Nc1ccccc1Cl)C(=O)c1cccc(S(=O)(=O)N2CCN(Cc3ccccc3)CC2)c1	none (no result: Cl transport mod)
COCCNC(=O)/C(C#N)=C/c1cc(Br)c(O)c(OC)c1	none
Cc1cc(C)c(C(=O)COC(=O)c2ccc([N+](=O)[O-])o2)cc1C	RGS4 act -7.55
COC(=O)C(=Cc1ccccc1[N+](=O)[O-])C(=O)OC	MrgX1 agonist 50
Cc1ccc(-c2n[nH]c(=S)n2/N=C/c2ccc(C)s2)cc1	Cl transport mod 5.6
O=C(CN1CCN(C(=O)c2ccco2)CC1)N1CCc2[nH]c3ccccc3c2C1	MrgX1 antag -5.94
CN(CC(=O)Nc1c(Cl)cccc1Cl)C(=O)Cc1ccc(S(=O)(=O)N2CCOCC2)s1	none (no result: Cl transport mod)
CCOc1ccc2nc(N3CCC(C(=O)N4CCN(c5ncccn5)CC4)CC3)sc2c1	MrgX1 antag -8.1
CCOc1ccc(CNC(=O)CCC(=O)n2nc(C)c3ccccc32)cc1	none (no result: Cl transport mod)
CC1N(C)c2cccc3cccc(c23)N1C	MrgX1 agonist 33
COC(CNS(=O)(=O)c1cc2c3c(c1)CCN3C(=O)CC2)OC	none (no result: Cl transport mod)
O=C(Oc1cccc2cccnc12)c1cccc(N2C(=O)C3C4CCC(C4)C3C2=O)c1 (centres undefined)	RGS4 block 6
COc1ccccc1/C=C/c1nc(S(=O)(=O)c2ccccc2)c(N2CCC(C(N)=O)CC2)o1	none (no result: Cl transport mod)
Cc1ccc(CNC(=O)Cn2ccc3cc(S(=O)(=O)N4CCCCCC4)ccc32)cc1	none (no result: Cl transport mod)
Cc1cc2ncn(C(=O)c3c(-c4c(Cl)cccc4Cl)noc3C)c2cc1C	RGS4 act -7.2 (no result: Cl transport mod)
CC1CCN(CCCCOc2ccc([N+](=O)[O-])cc2)CC1	RGS4 act -7.31 (no result: Cl transport mod)
OC1(C#CCN2CCCC2)c2ccccc2-c2ccccc21	RGS4 act -7
O=[N+]([O-])c1ccc(-c2cn(-c3ccc(Cl)cc3)c(=S)[nH]2)cc1	Cl transport mod 3.66
CC(CNC(=O)c1ccccc1[N+](=O)[O-])NC(=O)c1ccccc1[N+](=O)[O-] (centres undefined)	none (no result: Cl transport mod)
Cc1cccc(N(CC(O)CON=C2c3ccccc3-c3ccccc32)S(C)(=O)=O)c1 (centres undefined)	MrgX1 antag -4.9
COc1ccc(C)cc1S(=O)(=O)N(CC(=O)NC1CCCC1)c1ccc(F)cc1	none (no result: Cl transport mod)
O=C1/C(=C/c2ccc(F)cc2)SC(=S)N1Nc1ncc(C(F)(F)F)cc1Cl	RGS4 act -10
CC(C)CN1C(=O)/C(=C(/C#N)C(=O)NC2CCCCC2)c2ccccc21	MrgX1 PAM 8.2
Cc1ccc(C2=NS(=O)(=O)N(C)C(C(=O)NC3CCCC3)=C2)cc1	none (no result: Cl transport mod)
Cc1ccc(S(=O)(=O)Nc2cccc(-n3cnnn3)c2)cc1C	none (no result: Cl transport mod)
CCCCCCOC1(c2ccccc2)OC(=O)c2ccccc21 (centres undefined)	RGS4 act -6.96
CCCNC(=O)c1nnsc1S(=O)(=O)c1ccc(Cl)cc1	none (no result: RGS4 act, RGS4 block, MrgX1 antag, MrgX1 agonist, MrgX1 PAM)
COc1cccc(/C=N/n2c(-c3n[nH]c4c3CCC4)n[nH]c2=S)c1OC	RGS4 act -7.29
O=C(NCc1ccccc1F)c1ccc(S(=O)(=O)Nc2cccc(C(F)(F)F)c2)cc1	none
Cc1ccc(/C=C2\Oc3c(ccc(O)c3CN3CCN(CCO)CC3)C2=O)cc1	RGS4 act -9.98
COc1ccccc1CCC(=O)Nc1ccc(S(=O)(=O)Nc2cc(C)nc(C)n2)cc1	none (no result: Cl transport mod)
CC(C)CN1CCNC(=O)C1CC(=O)NCc1cnn(-c2cccc(F)c2)c1 (centres undefined)	none (no result: Cl transport mod)
Cc1ccc(S(=O)(=O)N2CCN(CC(O)c3ccccc3)CC2)cc1 (centres undefined)	none
CCC(C)(C)n1nnnc1C(c1ccccc1)N1CCN(Cc2ccccc2)CC1 (centres undefined)	none
Cc1ccc(C(=O)c2nccn2C)cc1C	none (no result: Cl transport mod)
O=C(COc1ccc(Cl)cc1)Nc1cc(NC(=O)COc2ccc(Cl)cc2)cc(C(=O)O)c1	none (no result: Cl transport mod)
Cc1c(C)c(C)c(CN2CCCC2)c(C)c1C	none (no result: Cl transport mod)
CN1OC(Cn2cc(C#N)c(=O)n(C)c2=O)CC1c1ccccc1 (centres undefined)	MrgX1 antag -5.8
Cc1ccc2c(c1)N(CC(=O)NC1CCCC(C)C1C)C(=O)c1cccnc1O2 (centres undefined)	none (no result: Cl transport mod)
CCOCCCNC(=O)c1ccc2c(=O)n(CCCOCC)c(=S)[nH]c2c1	MrgX1 PAM 13
CC(C)c1c(Cl)c(O)c(-c2ccccc2)c(=O)n1-c1ccc(F)cc1	MrgX1 antag -5.3
Cc1ccc(NC(=O)Cn2cc([N+](=O)[O-])nc2C)cc1C	none (no result: Cl transport mod)
O=C(Nc1ccc2[nH]c(=S)sc2c1)c1ccccc1	Cl transport mod 44
O=C1CC(c2ccccc2)CC(O)=C1C=NCCc1ccccc1 (centres undefined)	MrgX1 PAM 11
CC(=O)c1sc2c(c1N)c(=O)[nH]c(=O)n2-c1ccccc1	none (no result: Cl transport mod)
CC1=C(C(=O)Nc2ccccc2)C(c2ccco2)C(C#N)=C(SCC(=O)Nc2cccc(C)c2C)N1 (centres undefined)	none
Cc1nc(=S)n(-c2ccccc2)[nH]1	none
O=[N+]([O-])c1ccc(N2CCC(=NOCc3ccc(Cl)cc3)CC2)cc1	RGS4 act -8.2
Cc1ccc2c(c1)N(C)/C(=C/c1cccc[n+]1C)S2	RGS4 act -7.3, MrgX1 antag -7.2 (no result: Cl transport mod)
S=c1[nH]cnc2scc(-c3ccccc3)c12	Cl transport mod 62
CCc1ccc(NC(=O)Cn2cc([N+](=O)[O-])nc2C)cc1	none (no result: Cl transport mod)
CCCCOC(=O)c1ccc(NC(=S)NC(=O)c2c(Cl)cnn2C)cc1	Cl transport mod 28
CC(C)c1ccc(CNc2ncccn2)cc1	none (no result: Cl transport mod)
C=CCSc1nc(Oc2ccccc2)c2sccc2n1	none
COc1cc2c(cc1OC)C(c1cc(OC)c(OC)cc1[N+](=O)[O-])N(C(C)=O)CC2 (centres undefined)	none (no result: Cl transport mod)
O=C(CNC(=O)C(c1ccccc1)c1ccccc1)N/N=C\c1ccc(C(=O)O)cc1	none (no result: Cl transport mod)

Source: PubChem BioAssay (several laboratories)
